In ChEMBL document CHEMBL4382210, “Identification of novel benzothiopyranone compounds against Mycobacterium tuberculosis through scaffold morphing from benzothiazinones” (Eur J Med Chem, 2018):

What was measured:
[1] = Metabolic stability in human liver microsomes assessed as parent compound remaining at 1 uM measured after 30 mins in presence of NADPH by LC-MS/MS analysis; type: ADME, Microsome; conditions: read-out: Stability
Outline: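 Male CD-1 mouse or pooled human liver microsomes (1 mg/mL protein), compound at 1 µM, 37 °C. Reaction started with 1 mM NADPH and quenched with cold ACN/MeOH containing internal standard. Parent remaining measured by LC-MS/MS; the 30-min value is normalised to time zero.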

[2] = AUC (0 to infinity) in BALB/C mouse at 25 mg/kg, po by LC/TSQ quantum access mass spectrometry; type: ADME, organism-based; parameters: dose 25 mg/kg, time infinity, route oral; conditions: in vivo
Outline: (§1)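 Male Balb/c mice (22–23 g), three per route. Single dose of 25 mg/kg p.o. (2.5 mg/mL in 0.5% carboxymethyl cellulose + 0.5% Tween 80) or 10 mg/kg i.v. (2.0 mg/mL in 20% HP-β-CD with 4 mol/L HCl). Blood sampled 5, 15, 30 min, 1, 2, 4, 7, 24 h. Plasma extracted with acetonitrile plus terfenadine internal standard, then LC-MS/MS on a C18 column. F = (AUCpo×dose_iv)/(AUCiv×dose_po).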

[3] = Inhibition of Mycobacterium tuberculosis DprE1 expressed in Escherichia coli BL21(DE3) by fluorescence based assay
Outline: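 Buffer: 50 mM Hepes pH 7.5, 100 mM NaCl, 1.5% DMSO, 100 µM Tween-20, 2 µM FAD, 50 µM resazurin. DprE1 (1 µM) with 1 mM FPR at 30 °C across inhibitor concentrations. Resorufin formation followed by fluorescence (ex 530/em 595 nm).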

[4] = Acute toxicity in po dosed BALB/C mouse assessed as mortality administered as single dose measured during 7 days observation period; type: organism-based; conditions: in vivo
Outline: (§2)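 Female Balb/c mice (18–21 g), ten animals, given one oral dose of 2 g/kg. Survivors counted after 7 days of observation.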

[5] = MRT (0 to infinity) in BALB/C mouse at 10 mg/kg, iv by LC/TSQ quantum access mass spectrometry; type: ADME, organism-based; conditions: in vivo; outline: as §1
Cytochrome P450 2D6 = Cytochrome P450 2D6 (Homo sapiens, UniProt P10635); test: Inhibition of CYP2D6 in human liver microsomes after 20 mins by LC-MS/MS analysis; type: ADME
Chain of Cytochrome P450 2D6 (P10635 whole entry, canonical isoform): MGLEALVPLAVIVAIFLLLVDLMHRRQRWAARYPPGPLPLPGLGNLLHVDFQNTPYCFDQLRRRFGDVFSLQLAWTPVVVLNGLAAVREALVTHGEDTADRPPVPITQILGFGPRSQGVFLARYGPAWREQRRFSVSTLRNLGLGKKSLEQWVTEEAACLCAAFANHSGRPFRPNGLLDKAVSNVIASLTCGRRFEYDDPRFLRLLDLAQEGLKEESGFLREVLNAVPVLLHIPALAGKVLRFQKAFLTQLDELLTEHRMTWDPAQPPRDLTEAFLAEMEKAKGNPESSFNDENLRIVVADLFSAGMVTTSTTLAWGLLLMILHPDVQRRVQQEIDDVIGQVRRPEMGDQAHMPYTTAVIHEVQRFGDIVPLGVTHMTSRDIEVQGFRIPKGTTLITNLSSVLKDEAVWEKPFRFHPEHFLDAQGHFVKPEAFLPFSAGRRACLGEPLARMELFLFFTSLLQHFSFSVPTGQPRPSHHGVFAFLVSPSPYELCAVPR
Outline: (§3)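 Compound at 0.1–50 µM incubated 20 min with human liver microsomes (0.2 mg/mL) and the CYP isoform, alongside isoform-specific probe substrates. Substrate remaining measured by LC-MS/MS at each concentration to derive IC50.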

[6] = test system: Mycobacterium tuberculosis; test: Antimicrobial activity against Mycobacterium tuberculosis H37Rv infected in BALB/C mouse assessed as bacterial burden in mouse lung at 100 mg/kg, po administered via gavage treated 5 times per week for 3 weeks starting from day 10 post infection (reference value: 7.102 +/- 0.152 log10CFU); type: functional
[7] = Elimination half life in BALB/C mouse at 25 mg/kg, po by LC/TSQ quantum access mass spectrometry; type: ADME, organism-based; conditions: in vivo, read-out: beta t1/2 (converted); outline: as §1
[8] = Acute toxicity in BALB/C mouse assessed as mouse survival at 2 g/kg, po administered as single dose measured during 7 days observation period; type: organism-based; conditions: in vivo, 2000 mg/kg, 168 h; outline: as §2
[9] = Half life in CD-1 mouse hepatocytes assessed per million cells at 1 uM incubated up to 120 mins by LC-MS/MS analysis; type: ADME, cell-based, Hepatocyte
Outline: (§4)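 Pooled male CD-1 mouse or pooled human hepatocytes at 1 million cells/mL final, compound at 1 µM. Incubated at 37 °C in a CO2 incubator with shaking (~100 rpm). Samples taken at 0, 15, 30, 60, 90 and 120 min and quenched with cold ACN/MeOH containing internal standard. Parent compound remaining measured by LC-MS/MS.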

[10] = Half life in human hepatocytes assessed per million cells at 1 uM incubated up to 120 mins by LC-MS/MS analysis; type: ADME, cell-based, Hepatocyte; outline: as §4
[11] = AUC (0 to 24 hrs) in BALB/C mouse at 10 mg/kg, iv by LC/TSQ quantum access mass spectrometry; type: ADME, organism-based; parameters: time < 24 hr, dose 10 mg/kg, route intravenous; conditions: in vivo; outline: as §1
HepG2 = test: Cytotoxicity against human HepG2 cells assessed as reduction in cell viability after 48 hrs by MTT assay; type: cell-based; conditions: HepG2, 48 h
Outline: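 Vero or HepG2 cells in RPMI1640 with 10% FBS at 37 °C, 5% CO2, seeded at 4×10^5 cells/mL. Threefold dilutions at 64–0.26 µg/mL final for 48 h. Cells then washed with HBSS, MTT added for 4 h, absorbance read at 492 nm. IC50 taken relative to untreated control.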

Cytochrome P450 1A2 = target: T1, Cytochrome P450 1A2 (Homo sapiens, UniProt P05177); test: Inhibition of CYP1A2 in human liver microsomes after 20 mins by LC-MS/MS analysis; type: ADME; outline: as §3
T1 sequence (P05177 whole entry): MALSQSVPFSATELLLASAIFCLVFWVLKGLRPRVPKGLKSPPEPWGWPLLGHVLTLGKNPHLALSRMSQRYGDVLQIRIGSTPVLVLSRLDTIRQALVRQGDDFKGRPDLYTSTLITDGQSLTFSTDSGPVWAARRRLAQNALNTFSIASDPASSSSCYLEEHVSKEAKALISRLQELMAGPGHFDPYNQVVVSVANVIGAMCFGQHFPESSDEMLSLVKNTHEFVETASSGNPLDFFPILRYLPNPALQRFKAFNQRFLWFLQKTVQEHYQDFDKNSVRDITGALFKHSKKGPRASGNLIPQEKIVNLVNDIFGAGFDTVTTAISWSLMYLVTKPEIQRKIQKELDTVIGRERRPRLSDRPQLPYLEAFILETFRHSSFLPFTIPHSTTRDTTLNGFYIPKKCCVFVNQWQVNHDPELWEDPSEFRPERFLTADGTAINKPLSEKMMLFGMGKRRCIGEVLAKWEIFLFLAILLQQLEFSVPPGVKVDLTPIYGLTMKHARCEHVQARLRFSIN

[12] = Cmax in BALB/C mouse at 25 mg/kg, po by LC/TSQ quantum access mass spectrometry; type: ADME, organism-based; parameters: dose 25 mg/kg, route oral; conditions: in vivo; outline: as §1
[13] = Intrinsic clearance in CD-1 mouse hepatocytes assessed per million cells at 1 uM incubated up to 120 mins by LC-MS/MS analysis; type: ADME, cell-based, Hepatocyte; conditions: read-out: CLH; outline: as §4
[14] = AUC (0 to 24 hrs) in BALB/C mouse at 25 mg/kg, po by LC/TSQ quantum access mass spectrometry; type: ADME, organism-based; parameters: time < 24 hr, dose 25 mg/kg, route oral; conditions: in vivo; outline: as §1
Cytochrome P450 2C9 = Cytochrome P450 2C9 (Homo sapiens, UniProt P11712); test: Inhibition of CYP2C9 in human liver microsomes after 20 mins by LC-MS/MS analysis; type: ADME; outline: as §3
Chain of Cytochrome P450 2C9 (P11712 whole entry): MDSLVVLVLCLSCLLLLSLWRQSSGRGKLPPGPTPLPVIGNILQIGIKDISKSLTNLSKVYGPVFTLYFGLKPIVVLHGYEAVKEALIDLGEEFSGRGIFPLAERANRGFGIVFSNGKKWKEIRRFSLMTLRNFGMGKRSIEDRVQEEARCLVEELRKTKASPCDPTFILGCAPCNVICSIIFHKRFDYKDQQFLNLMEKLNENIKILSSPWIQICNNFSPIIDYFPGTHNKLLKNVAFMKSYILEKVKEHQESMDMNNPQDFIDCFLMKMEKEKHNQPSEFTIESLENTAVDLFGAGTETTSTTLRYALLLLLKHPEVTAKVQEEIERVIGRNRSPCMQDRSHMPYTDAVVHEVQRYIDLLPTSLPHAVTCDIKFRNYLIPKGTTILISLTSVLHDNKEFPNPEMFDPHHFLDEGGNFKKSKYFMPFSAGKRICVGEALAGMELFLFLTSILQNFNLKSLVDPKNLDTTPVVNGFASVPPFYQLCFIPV

[15] = test system: Mycobacterium tuberculosis; test: Antimicrobial activity against Mycobacterium tuberculosis H37Rv after 7 days by MABA; type: functional; conditions: 168 h
Outline: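 Strain H37Rv or clinical isolates grown to late log phase in 7H9-ADC-TG, washed, resuspended in PBS, filtered (8 µm) and frozen. On day 7 Tween 80 and alamar blue added, read 16–24 h later (ex 530/em 590). MIC = lowest concentration giving ≥90% fluorescence reduction versus bacterium-only controls.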

Cytochrome P450 3A4 = Cytochrome P450 3A4 (Homo sapiens, UniProt P08684); test: Inhibition of CYP3A4 in human liver microsomes after 20 mins by LC-MS/MS analysis; type: ADME; outline: as §3
Chain of Cytochrome P450 3A4 (P08684 whole entry): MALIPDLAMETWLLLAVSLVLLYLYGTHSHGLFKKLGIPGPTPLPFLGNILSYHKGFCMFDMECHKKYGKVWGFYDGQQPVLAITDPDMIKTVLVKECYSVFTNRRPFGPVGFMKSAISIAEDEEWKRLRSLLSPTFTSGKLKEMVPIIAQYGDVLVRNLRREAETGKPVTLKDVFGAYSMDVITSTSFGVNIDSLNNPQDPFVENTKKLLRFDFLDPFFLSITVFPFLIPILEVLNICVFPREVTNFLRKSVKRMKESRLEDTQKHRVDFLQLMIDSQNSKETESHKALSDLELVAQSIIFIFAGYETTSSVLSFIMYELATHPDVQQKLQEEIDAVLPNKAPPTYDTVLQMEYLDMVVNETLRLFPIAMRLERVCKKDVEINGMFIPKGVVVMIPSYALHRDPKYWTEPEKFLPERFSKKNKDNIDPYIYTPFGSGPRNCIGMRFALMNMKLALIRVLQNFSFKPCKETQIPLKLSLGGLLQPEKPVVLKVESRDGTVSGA

O=c1cc(N2CCN(CC3CCCCC3)CC2)sc2c([N+](=O)[O-])cc(C(F)(F)F)cc12
remaining at 0.5 h, 1 µM [1]: 66.7%
AUC(0-inf) [2]: 1700 ng·h/mL
IC50 [3]: 4.53 µM
LD50 at 168 h [4]: > 2000 mg/kg
MRT inf [5]: 4.91 h
IC50 (Cytochrome P450 2D6): > 50 µM
Activity [6]: 1.678 log10CFU
half-life [7]: 7.25 h
Activity [8]: Non-Toxic
half-life at 1 µM [9]: 7.7 h
half-life at 1 µM [10]: 3.73 h
AUC(0-t) at 24 h [11]: 4950 ng·h/mL
IC50 (HepG2): > 64 µg/mL
IC50 (Cytochrome P450 1A2): > 50 µM
Cmax [12]: 588 ng/mL
hepatocyte CLint at 1 µM [13]: 1.5 µL/min/1e6 cells
AUC(0-t) at 24 h [14]: 1580 ng·h/mL
IC50 (Cytochrome P450 2C9): > 50 µM
MIC90 [15]: < 0.016 µg/mL
IC50 (Cytochrome P450 3A4): > 50 µM
